From article PMC7008087 (Biochimica et biophysica acta. Molecular cell research, 2019)

Key:
H441 and Calu-3 cells = assay: Cell-proliferation, H441 and Calu-3 reported together; format: cell-based, human; settings: for effect on Bn-stimulated increase in cell-proliferation: H441 and Calu-3 cells, Bn 1 μM, 24 hr, CCK-8 and MTS
p44/42 = p44/42 MAPK phosphorylation; format: cell-based, human
Akt = Akt phosphorylation; format: cell-based, human
HER3/HER2 = HER3/HER2 heterodimerization; format: cell-based, human; settings: H441 and Calu-3 cells; 100 nM Bn or 100 ng/mL NRG-1
In short: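 Serum-starved H441 and Calu-3 cells received no addition, 100 nM Bn or 100 ng/mL NRG-1. RIPA lysate (800 μg protein) was incubated with anti-HER3 antibody for 1 hr at 4 °C, then with protein A/G agarose overnight at 4 °C. Beads were washed five times in RIPA and boiled in Laemmli buffer. Partners were detected by Western blot, with tubulin from whole-cell extract as loading control; values are given as ratio to control.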

HER3 = HER3 (Homo sapiens, UniProt P21860); assay: HER3 phosphorylation; format: cell-based; settings: for EC50, HER3 phosphorylation: mean ± SEM of three independent experiments
In short: (§1)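 H441 or H2087 cells at 80% confluence were serum-starved overnight, then given Bn (0.1-100 nM) or NRG-1 (0.1-100 ng/mL) for 3 min. Cells were lysed in RIPA buffer (pH 7.6) and protein was measured by BCA. Lysates were run on a 4–20% gel and blotted for phospho-EGFR Tyr1068, HER2 Tyr1248 and HER3 Tyr1289, with tubulin as loading control. Bands were read by densitometry as % basal; mean ± SEM, ≥3 experiments.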

EGFR = EGFR phosphorylation; format: cell-based, human; settings: for EC50, EGFR phosphorylation: mean ± SEM of three independent experiments
In short: as §1

HER2 = HER2 phosphorylation; format: cell-based, human; settings: for EC50, HER2 phosphorylation: mean ± SEM of three independent experiments
In short: as §1

EGFR, HER2, and HER3 = assay: EGFR, HER2 and HER3 phosphorylation reported together; format: cell-based, human
In short: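 Time course: serum-starved (overnight) H441, H2087 or Calu-3 cells were stimulated with Bn 100 nM or NRG-1 100 ng/mL for 3-60 min. Cells were lysed in RIPA and blotted for phospho-EGFR (Tyr1068), HER2 (Tyr1248) and HER3 (Tyr1289) using primary antibodies at 1:1000 overnight at 4 °C. Tubulin served as loading control, and background-subtracted densitometry was expressed as % of basal.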

HER3/EGFR = HER3/EGFR heterodimerization; format: cell-based, human; settings: H441 and Calu-3 cells; 100 nM Bn or 100 ng/mL NRG-1
In short: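 Serum-starved (overnight) 80%-confluent cells treated with test peptide (100 nM) or reference ligand (100 ng/mL); lysed in RIPA (pH 7.6), sonicated, cleared. 800 μg protein with anti-HER3 antibody, 1 hr at 4 °C, then protein A/G agarose overnight at 4 °C; five RIPA washes. Immunoblotted for partner receptors by chemiluminescence; background-subtracted densitometry as ratio to untreated control; whole-extract tubulin as loading control.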

[1] = Wortmannin 1 μM or LY294002 10 μM
[2] = H441 cells, dose-response, 3 min, Bn 100 nM maximal, NRG-1 0.1-100 ng/mL
[3] = H2087 cells, 100 nM Bn or 100 ng/mL NRG-1, 3 min
[4] = H441 cells, NRG-1 0.1-100 ng/mL, 3 min
[5] = Calu-3 cells, Bn 100 nM or NRG-1 100 ng/mL

Molecule: O=c1cc(N2CCOCC2)oc2c(-c3ccccc3)cccc12 [LY294002]
- effect on Bn-stimulated increase in cell-proliferation (H441 and Calu-3 cells; [1]): no significant effect

Molecule: COC[C@H]1OC(=O)c2coc3c2[C@@]1(C)C1=C(C3=O)[C@@H]2CCC(=O)[C@@]2(C)C[C@H]1OC(C)=O [Wortmannin, wortmannin]
- effect on Bn-stimulated increase in cell-proliferation (H441 and Calu-3 cells; [1]): no significant effect

Molecule: COc1cc2ncnc(Nc3ccc(F)c(Cl)c3)c2cc1OCCCN1CCOCC1 [gefitinib]
- effect on Bn-stimulated increase in cell-proliferation (H441 and Calu-3 cells; gefitinib 10 μg/mL): no effect
- activity at 10 µg/mL (H441 and Calu-3 cells; Homo sapiens, 24 h, read-out: basal stimulation (% of control)): 36 to 45%
- effect on Bn-stimulated phosphorylation of p44/42 (p44/42; H441 cells, gefitinib 10 μg/mL or EGFR knockdown, Bn 100 nM, 15 min): did not affect
- activity at 10 µg/mL (p44/42; Homo sapiens, NCI-H441, read-out: basal phosphorylation of p44/42 (% of control)): 75%
- effect on Bn-induced increment of Akt phosphorylation (Akt): no significant inhibitory effect
- activity at 10 µg/mL (Akt; Homo sapiens, NCI-H441, read-out: basal phosphorylation of Akt (% of control)): 79%

Molecule: neuregulin-1 [NRG-1]
- HER3/HER2 heterodimerization (HER3/HER2): HER3/HER2 heterodimerization in both cell-lines
- phosphorylation of HER3 maintained at 60 minutes (fold increase) (HER3; H441 cells, NRG-1 100 ng/mL, 60 minutes, p < 0.05 vs. control): 20 fold
- maximal HER3 phosphorylation (fold increase) (HER3; [2]): 44 fold
- HER3 phosphorylation (fold increase) (HER3; [3]): 21 fold
- duration of HER3 phosphorylation (HER3; H2087 cells, NRG-1 100 ng/mL): prolonged phosphorylation
- EC50, EGFR phosphorylation (EGFR; [4]): 4.9 ± 0.9 ng/mL
- maximum EGFR phosphorylation (fold increase) (EGFR; [3]): 5.2 fold
- EC50, EGFR phosphorylation (EGFR; H2087 cells, NRG-1, 3 min): 9.7 ± 1.3 ng/mL
- phosphorylation of p44/42 at 60 minutes (p44/42; [5]): still present
- stimulation time of maximum phosphorylation of p44/42 (p44/42; H441, H2087 and Calu-3 cells, Bn 100 nM or NRG-1 100 ng/mL): 15 min
- phosphorylation of p44/42 at 60 minutes (p44/42; H441 and H2087 cells, Bn 100 nM or NRG-1 100 ng/mL): not maintained at 60 minutes
- EC50, HER2 phosphorylation (HER2; [4]): 16.3 ± 3.4 ng/mL
- maximal HER2 phosphorylation (fold increase) (HER2; [2]): 34 fold
- HER2 phosphorylation (fold increase) (HER2; [3]): 22 fold
- duration of HER2 phosphorylation (HER2; H2087 cells, NRG-1 100 ng/mL): prolonged phosphorylation
- EC50, HER2 phosphorylation (HER2; H2087 cells, NRG-1, 3 min): 7.8 ± 2.0 ng/mL
- time of maximum phosphorylation of Akt (Akt; H441, H2087 and Calu-3 cells, NRG-1 100 ng/mL): 60 min
- stimulation time of maximum EGFR, HER2 and HER3 phosphorylation (EGFR, HER2, and HER3; [5]): 30 to 60 min
- maximal stimulation compared with Bn (EGFR, HER2, and HER3; H441, H2087 and Calu-3 cells, Bn 100 nM, NRG-1 100 ng/mL): greater than that seen with Bn
- time of maximum phosphorylation of EGFR, HER2, and HER3 (EGFR, HER2, and HER3; H441 cells, Bn 100 nM or NRG-1 100 ng/mL): 3 min
- HER3/EGFR heterodimerization (HER3/EGFR): induced HER3/EGFR

B1: neuregulin-1 (protein)
chain: TSHLVKCAEKEKTFCVNGGECFMVKDLSNPSRYLCKCPNEFTGDRCQNYVMASFYKHLGIEFMEAEELYQK
modifications: the alternative R&D product is the beta1 ECD (2-246)
- EC50, HER3 phosphorylation (HER3; [4]): 14.3 ± 1.7 ng/mL
- EC50, HER3 phosphorylation (HER3; H2087 cells, NRG-1, 3 min): 8.1 ± 1.7 ng/mL
